Test results reported in ChEMBL document CHEMBL2062521, “Discovery of 1-(β-amino substituted-β-alanyl)-N,N-dimethylindoline-2-carboxamides as novel nonpeptide antagonists of nociceptin/orphanin FQ receptor: efficient design, synthesis, and structure-activity relationship studies” (Eur J Med Chem, 2012).
Calls of active or inactive are those of the source. No cut-off for these calls is given here.

How the values were obtained:
Nociceptin receptor [1] = molecular target: T1, Nociceptin receptor (Homo sapiens, UniProt P41146); experiment: Antagonist activity at human recombinant ORL1 receptor expressed in HEK293 cells assessed as inhibition of N/OFQ-induced [35S]GTPgammaS binding to alpha-unit of G-protein after 1.5 hrs by scintillation counting; assay type: functional, cell-based
How it was run: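 Membranes from HEK-293 cells expressing hNOP receptor, incubated 1.5 h at 25 °C with 10 nM N/OFQ and compound at six concentrations (0.1 nM–10 µM) in 20 mM HEPES pH 7.4, 100 mM NaCl, 5 mM MgCl2, 1 mM EDTA, 5 µM GDP, 400 pM [35S]GTPγS, WGA-SPA beads. Duplicates; NSB with 10 µM unlabelled GTPγS; basal without ligands.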

Mu-type opioid receptor = Mu-type opioid receptor (Homo sapiens, UniProt P35372); experiment: Displacement of [3H]DAMGO from human recombinant MOP receptor expressed in CHO-K1 cells after 45 mins by scintillation proximity assay; assay type: cell-based
Nociceptin receptor [2] = molecular target: T1, Nociceptin receptor; experiment: Displacement of [3H]N/OFQ from human recombinant ORL1 receptor expressed in HEK293 cells after 45 mins by scintillation proximity assay; assay type: cell-based
How it was run: (§1)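 Compound at 10^-11–10^-5 M (six 10-fold steps), duplicates; nonspecific binding with 1 µM N/OFQ. IC50 by nonlinear regression, Ki by Cheng–Prusoff; percent inhibition reported at 1 µM.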

[3] = Half life in human liver microsomes by HPLC/MS/MS analysis; assay type: ADME, Microsome
Homo sapiens = species: Homo sapiens; experiment: Selectivity ratio of Ki for human recombinant MOP receptor to Ki for human recombinant ORL1 receptor
Nociceptin receptor [4] = molecular target: T1, Nociceptin receptor; experiment: Displacement of [3H]N/OFQ from human recombinant ORL1 receptor expressed in HEK293 cells at 1 uM after 45 mins by scintillation proximity assay; assay type: cell-based; how it was run: as §1

Sequence of Mu-type opioid receptor (P35372 whole entry): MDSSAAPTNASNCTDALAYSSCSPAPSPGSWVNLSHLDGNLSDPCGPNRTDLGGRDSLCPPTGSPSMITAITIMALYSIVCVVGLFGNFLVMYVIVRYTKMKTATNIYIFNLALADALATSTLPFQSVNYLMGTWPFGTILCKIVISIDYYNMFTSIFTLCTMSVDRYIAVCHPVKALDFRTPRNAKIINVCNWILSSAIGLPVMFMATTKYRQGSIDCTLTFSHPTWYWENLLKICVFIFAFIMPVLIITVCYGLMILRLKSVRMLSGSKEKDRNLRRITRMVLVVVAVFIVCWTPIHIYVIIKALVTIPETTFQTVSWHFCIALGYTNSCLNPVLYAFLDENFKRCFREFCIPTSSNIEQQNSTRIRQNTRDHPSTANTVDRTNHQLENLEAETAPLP
T1 sequence (P41146 whole entry): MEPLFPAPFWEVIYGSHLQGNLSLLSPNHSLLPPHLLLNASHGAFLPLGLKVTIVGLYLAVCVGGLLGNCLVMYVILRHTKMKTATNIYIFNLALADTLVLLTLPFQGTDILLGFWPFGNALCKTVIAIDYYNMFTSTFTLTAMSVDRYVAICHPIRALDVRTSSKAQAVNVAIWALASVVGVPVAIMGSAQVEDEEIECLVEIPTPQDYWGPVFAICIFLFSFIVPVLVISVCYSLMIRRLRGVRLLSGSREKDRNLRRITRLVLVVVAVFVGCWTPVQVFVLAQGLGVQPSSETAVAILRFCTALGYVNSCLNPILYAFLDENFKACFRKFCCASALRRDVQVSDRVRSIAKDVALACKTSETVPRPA

An IC50 (Nociceptin receptor [1]) of 44 nM, a Ki (Mu-type opioid receptor) of 67.2 nM and a Ki (Nociceptin receptor [2]) of 3.03 nM were found for `Cc1ccccc1C1CCN(CCC(=O)N2c3ccccc3C[C@H]2C(=O)N(C)C)CC1` in this work. For the same molecule, the half-life [3] was 24 min and the Ratio Ki (Homo sapiens) was 22.
An IC50 (Nociceptin receptor [1]) of 138 nM, a Ki (Mu-type opioid receptor) of 80.7 nM and a Ki (Nociceptin receptor [2]) of 13.6 nM were found for `CN(C)C(=O)[C@@H]1Cc2ccccc2N1C(=O)CCN1CCC(c2ccccc2)CC1` in this work. The half-life [3] was 55 min and the Ratio Ki (Homo sapiens) was 5.9.
An IC50 (Nociceptin receptor [1]) of 107 nM, a Ki (Mu-type opioid receptor) of 238 nM and a Ki (Nociceptin receptor [2]) of 9.84 nM were found for `CN(C)C(=O)[C@@H]1Cc2ccccc2N1C(=O)CCN1CCC(c2ccc(F)cc2)CC1` in this work. The half-life [3] was 82 min.
An IC50 (Nociceptin receptor [1]) of 42 nM, a Ki (Mu-type opioid receptor) of 139 nM and a Ki (Nociceptin receptor [2]) of 3.79 nM were found for `Cc1cc(F)ccc1C1CCN(CCC(=O)N2c3ccccc3C[C@H]2C(=O)N(C)C)CC1` in this work. It also gave a half-life [3] of 43 min.
An IC50 (Nociceptin receptor [1]) of 12 nM, a Ki (Mu-type opioid receptor) of 82.1 nM and a Ki (Nociceptin receptor [2]) of 0.96 nM were found for `Cc1cccc(C)c1C1CCN(CCC(=O)N2c3ccccc3C[C@H]2C(=O)N(C)C)CC1` in this work. The half-life [3] was 19 min and the Ratio Ki (Homo sapiens) was 86.
A Ki (Mu-type opioid receptor) of 28.4 nM, a Ki (Nociceptin receptor [2]) of over 250 nM and a half-life [3] of 10 min were found for `CN(C)C(=O)[C@@H]1Cc2ccccc2N1C(=O)CCN1CC2CCC(C1)C2c1ccccc1` (stereo not given in full) in this work. For the same molecule, the inhibition (Nociceptin receptor [4]) was 23%.
A Ki (Nociceptin receptor [2]) of over 250 nM and an inhibition (Nociceptin receptor [4]) of 33% were found for `CN(C)C(=O)C1Cc2ccccc2N1C(=O)CCN1CC[C@@H]2c3ccccc3CC[C@@H]2C1` (mixture of isomers) in this work.
An IC50 (Nociceptin receptor [1]) of 116 nM, a Ki (Mu-type opioid receptor) of 138 nM and a Ki (Nociceptin receptor [2]) of 5.55 nM were found for `Cc1ccccc1C1CCN(CCC(=O)N2c3ccccc3CC2C(=O)N(C)C)CC1` (racemic) in this work. It also gave a Ratio Ki (Homo sapiens) of 25.
With `CN(C)C(=O)C1Cc2ccccc2N1C(=O)CCN1CCC(N2CCCCC2)CC1` (racemic) the Ki (Mu-type opioid receptor) was over 450 nM, the Ki (Nociceptin receptor [2]) was over 250 nM and the inhibition (Nociceptin receptor [4]) was “inactive”.
A Ki (Mu-type opioid receptor) of 29.8 nM, a Ki (Nociceptin receptor [2]) of 128 nM and a Ratio Ki (Homo sapiens) of 0.23 were found for `CCOc1ccccc1N1CCN(CCC(=O)N2c3ccccc3CC2C(=O)N(C)C)CC1` (racemic) in this work.
An IC50 (Nociceptin receptor [1]) of 48000 nM, a Ki (Mu-type opioid receptor) of 397 nM and a Ki (Nociceptin receptor [2]) of over 250 nM were found for `CN(C)C(=O)C1Cc2ccccc2N1C(=O)CCN1CCN(c2ccccc2)CC1` (racemic) in this work. It also gave an inhibition (Nociceptin receptor [4]) of 43%.
A Ki (Mu-type opioid receptor) of 235 nM, a Ki (Nociceptin receptor [2]) of over 250 nM and an inhibition (Nociceptin receptor [4]) of 37% were found for `CN(C)C(=O)C1Cc2ccccc2N1C(=O)CCN1CCN(c2cnccn2)CC1` (racemic) in this work.
A Ki (Mu-type opioid receptor) of over 450 nM, a Ki (Nociceptin receptor [2]) of over 250 nM and an inhibition (Nociceptin receptor [4]) of 21% were found for `CC(c1ccccc1)N1CCN(CCC(=O)N2c3ccccc3CC2C(=O)N(C)C)CC1` (racemic) in this work.
A Ki (Mu-type opioid receptor) of over 450 nM, a Ki (Nociceptin receptor [2]) of over 250 nM and an inhibition (Nociceptin receptor [4]) of 11% were found for `CN(C)C(=O)C1Cc2ccccc2N1C(=O)CCN1CCN(C2CCCCC2)CC1` (racemic) in this work.
A Ki (Mu-type opioid receptor) of over 450 nM and a Ki (Nociceptin receptor [2]) of 101 nM were found for `CCC(CC)N1CCN(CCC(=O)N2c3ccccc3CC2C(=O)N(C)C)CC1` (racemic) in this work.
A Ki (Mu-type opioid receptor) of over 450 nM, a Ki (Nociceptin receptor [2]) of over 250 nM and an inhibition (Nociceptin receptor [4]) of 40% were found for `CCCC(C)N1CCN(CCC(=O)N2c3ccccc3CC2C(=O)N(C)C)CC1` (racemic) in this work.
An IC50 (Nociceptin receptor [1]) of 2300 nM, a Ki (Mu-type opioid receptor) of 502 nM and a Ki (Nociceptin receptor [2]) of 26.2 nM were found for `CN(C)C(=O)C1Cc2ccccc2N1C(=O)CCN1CCC(c2ccccc2)CC1` (racemic) in this work. It also gave a Ratio Ki (Homo sapiens) of 19.
A Ki (Nociceptin receptor [2]) of 26.5 nM was found for `CN(C)C(=O)C1Cc2ccccc2N1C(=O)CCN1CCC(c2ccccc2F)CC1` (racemic) in this work.
A Ki (Nociceptin receptor [2]) of 31.5 nM was found for `CN(C)C(=O)C1Cc2ccccc2N1C(=O)CCN1CCC(c2ccccc2C(F)(F)F)CC1` (racemic) in this work.
For `CN(C)C(=O)C1Cc2ccccc2N1C(=O)CCN1CCC(c2ccccn2)CC1` (racemic), the Ki (Nociceptin receptor [2]) was over 250 nM and the inhibition (Nociceptin receptor [4]) was “inactive”.
A Ki (Nociceptin receptor [2]) of 286 nM was found for `CN(C)C(=O)C1Cc2ccccc2N1C(=O)CCN1CCC(C2CCCCC2)CC1` (racemic) in this work.
A Ki (Nociceptin receptor [2]) of over 250 nM and an inhibition (Nociceptin receptor [4]) of 15% were found for `CN(C)C(=O)C1Cc2ccccc2N1C(=O)CCN1CCCC(c2ccccc2)CC1` (racemic) in this work.
A Ki (Mu-type opioid receptor) of 318 nM, a Ki (Nociceptin receptor [2]) of 11.6 nM and a Ratio Ki (Homo sapiens) of 27 were found for `Cc1ccccc1N1CCN(CCC(=O)N2c3ccccc3CC2C(=O)N(C)C)CC1` (racemic) in this work.
A Ki (Nociceptin receptor [2]) of over 250 nM and an inhibition (Nociceptin receptor [4]) of 13% were found for `Cc1cccc(N2CCN(CCC(=O)N3c4ccccc4CC3C(=O)N(C)C)CC2)c1` (racemic) in this work.
A Ki (Nociceptin receptor [2]) of over 250 nM and an inhibition (Nociceptin receptor [4]) of 25% were found for `Cc1ccc(N2CCN(CCC(=O)N3c4ccccc4CC3C(=O)N(C)C)CC2)c(C)c1` (racemic) in this work.
A Ki (Mu-type opioid receptor) of over 450 nM, a Ki (Nociceptin receptor [2]) of over 250 nM and an inhibition (Nociceptin receptor [4]) of 11% were found for `CN(C)C(=O)C1Cc2ccccc2N1C(=O)CCN1CCN(Cc2ccccc2)CC1` (racemic) in this work.
A Ki (Nociceptin receptor [2]) of over 250 nM and an inhibition (Nociceptin receptor [4]) of 3% were found for `CN(C)C(=O)C1Cc2ccccc2N1C(=O)CCN1CCN(C2CCCC2)CC1` (racemic) in this work.
A Ki (Nociceptin receptor [2]) of over 250 nM and an inhibition (Nociceptin receptor [4]) of 12% were found for `CN(C)C(=O)C1Cc2ccccc2N1C(=O)CCN1CCN(C2CCCCCC2)CC1` (racemic) in this work.
A Ki (Nociceptin receptor [2]) of over 250 nM and an inhibition (Nociceptin receptor [4]) of 12% were found for `CN(C)C(=O)C1Cc2ccccc2N1C(=O)CCN1CCN(C2CCCCCCC2)CC1` (racemic) in this work.
A Ki (Nociceptin receptor [2]) of over 250 nM and an inhibition (Nociceptin receptor [4]) of 16% were found for `CN(C)C(=O)C1Cc2ccccc2N1C(=O)CCN1Cc2ccccc2C1` (racemic) in this work.
A Ki (Nociceptin receptor [2]) of over 250 nM and an inhibition (Nociceptin receptor [4]) of 11% were found for `CN(C)C(=O)C1Cc2ccccc2N1C(=O)CCN1CCc2ccccc2C1` (racemic) in this work.
A Ki (Nociceptin receptor [2]) of over 250 nM and an inhibition (Nociceptin receptor [4]) of 15% were found for `CN(C)C(=O)C1Cc2ccccc2N1C(=O)CCN1Cc2cccc3cccc(c23)C1` (racemic) in this work.
